Experimental data as given in ChEMBL document CHEMBL3734696, “Discovery of novel 5-fluoro-N(2),N(4)-diphenylpyrimidine-2,4-diamines as potent inhibitors against CDK2 and CDK9” (Medchemcomm, 2015).

How the values were obtained:
CDK9/cyclin T1 = CDK9/cyclin T1 (Homo sapiens, UniProt P50750); test: Inhibition of CDK9/Cyclin-T1 (unknown origin) using UlightCFFKNIVTPRTPPPSQGK-amide substrate after 90 mins by […]; format: protein-complex assay
[1] = test system: Human immunodeficiency virus 1; test: Antiviral activity against Human immunodeficiency virus 1 NL 4-3 infected in MT4 cells measured on day 4 post infection by p24 assay; format: functional, organism-based; conditions: Human immunodeficiency virus 1, NL 4-3, MT4, 96 h
MT4 = test: Cytotoxicity against human MT4 cells; format: cell-based
[2] = Therapeutic index, ratio of IC50 for human MT4 cells to EC50 for Human immunodeficiency virus 1 NL 4-3; format: cell-based; conditions: read-out: Ratio IC50/EC50
A549 = test: Antiproliferative activity against human A549 cells after 3 days by SRB method; format: functional; conditions: A549, 72 h
Procedure, shortened: (§1)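 Freshly trypsinized cells seeded at 1500–7500 per well with compound added from DMSO-diluted stock. After 3 days, attached cells fixed with cold 50% TCA, stained with 0.4% SRB, and bound dye solubilized. Value is the mean of three independent determinations.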

[3] = Antiproliferative activity against human DU145 cells after 3 days by SRB method; format: functional; conditions: DU-145, 72 h; procedure, shortened: as §1
[4] = Antiproliferative activity against human KBVIN cells after 3 days by SRB method; format: functional; conditions: 72 h; procedure, shortened: as §1
[5] = molecular target: Cyclin-dependent kinase 2/cyclin E1 (Homo sapiens, UniProt P24941); test: Inhibition of CDK2/cyclin E1 (unknown origin) expressed in Sf9 insect cells using UlightCFFKNIVTPRTPPPSQGK-amide substrate after 15 mins by […]

Sequence of CDK9/cyclin T1 (O60563 whole entry): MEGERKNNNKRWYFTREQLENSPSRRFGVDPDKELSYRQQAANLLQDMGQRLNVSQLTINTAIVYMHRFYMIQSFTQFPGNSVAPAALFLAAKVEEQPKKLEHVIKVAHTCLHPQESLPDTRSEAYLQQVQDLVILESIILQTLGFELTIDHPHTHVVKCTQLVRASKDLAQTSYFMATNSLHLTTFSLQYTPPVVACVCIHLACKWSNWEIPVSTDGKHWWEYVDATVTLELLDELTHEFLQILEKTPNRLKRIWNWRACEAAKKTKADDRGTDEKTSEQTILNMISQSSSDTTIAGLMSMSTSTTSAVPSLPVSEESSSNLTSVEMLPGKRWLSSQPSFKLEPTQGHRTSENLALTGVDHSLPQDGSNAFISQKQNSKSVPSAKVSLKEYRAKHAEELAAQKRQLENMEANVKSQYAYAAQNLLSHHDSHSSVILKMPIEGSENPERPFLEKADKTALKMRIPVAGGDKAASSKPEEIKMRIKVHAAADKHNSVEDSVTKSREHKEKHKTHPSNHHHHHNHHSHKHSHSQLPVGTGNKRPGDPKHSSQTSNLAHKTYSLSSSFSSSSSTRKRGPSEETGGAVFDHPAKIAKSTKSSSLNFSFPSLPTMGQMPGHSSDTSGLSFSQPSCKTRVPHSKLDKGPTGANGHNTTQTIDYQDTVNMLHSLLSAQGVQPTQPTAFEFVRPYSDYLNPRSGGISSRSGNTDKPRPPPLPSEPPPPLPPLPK
Sequence of CDK9/cyclin T1 (P50750 whole entry): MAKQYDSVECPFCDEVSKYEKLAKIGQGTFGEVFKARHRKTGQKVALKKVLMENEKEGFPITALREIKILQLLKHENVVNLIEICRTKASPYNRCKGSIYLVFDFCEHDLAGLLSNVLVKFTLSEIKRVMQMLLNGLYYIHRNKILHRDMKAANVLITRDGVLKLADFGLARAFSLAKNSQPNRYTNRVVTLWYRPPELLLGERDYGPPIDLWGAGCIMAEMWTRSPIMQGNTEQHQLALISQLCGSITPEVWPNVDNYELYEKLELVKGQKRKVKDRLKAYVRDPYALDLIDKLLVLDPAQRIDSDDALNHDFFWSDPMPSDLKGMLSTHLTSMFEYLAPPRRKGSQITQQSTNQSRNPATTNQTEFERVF

IC50 (CDK9/cyclin T1) | EC50 [1] | GI50 (A549) | IC50 [5] | Compound | IC50 (MT4) | selectivity ratio [2] | GI50 [3] | GI50 [4]
0.33 µM | 1.37 µM | 1.09 µM | 5.85 µM | Fc1cnc(Nc2cccc(N3CCOCC3)c2)nc1Nc1c(F)cccc1F | 10.2 µM | 7.45 | 4.24 µM | > 10 µM
 |  | 12.2 µM |  | CS(=O)(=O)N1CCN(C(=O)c2cccc(Nc3ncc(F)c(Nc4ccc(F)cc4)n3)c2)CC1 |  |  | 17.9 µM | > 10 µM
 |  | 11.6 µM |  | Fc1cnc(Nc2cccc(N3CCOCC3)c2)nc1Nc1cc(Cl)cc(Cl)c1 |  |  | > 10 µM | 22.5 µM
 |  | 10.1 µM |  | Cn1ccnc1NC(=O)c1cccc(Nc2ncc(F)c(Nc3ccc(F)cc3)n2)c1 |  |  | 15.1 µM | 13.1 µM
 |  | 17.4 µM |  | O=C(Nc1cc(Cl)cc(Cl)c1)c1cccc(Nc2ncc(F)c(Nc3ccc(F)cc3)n2)c1 |  |  | 17.5 µM | 20.7 µM
 |  | 10.3 µM |  | O=C(Nc1cccc(Nc2ncc(F)c(Nc3ccc(F)cc3)n2)c1)c1cnccn1 |  |  | 26.4 µM | 20.1 µM
 |  | 15.3 µM |  | O=C(Nc1ccccn1)c1cccc(Nc2ncc(F)c(Nc3ccc(F)cc3)n2)c1 |  |  | 15.1 µM | 13.7 µM
 |  | 3.83 µM |  | Fc1ccc(Nc2nc(Nc3cccc(N4CCOCC4)c3)ncc2F)cc1 |  |  | > 10 µM | > 10 µM
15.6 µM | 7.08 µM | 9.96 µM | 60.6 µM | CC(=O)N1CCCN(C(=O)c2cccc(Nc3ncc(F)c(Nc4ccc(F)cc4)n3)c2)CC1 |  | 2.18 | 15.7 µM | 16.7 µM
 |  | 13.8 µM |  | COc1cc(NC(=O)c2cccc(Nc3ncc(F)c(Nc4ccc(F)cc4)n3)c2)cc(OC)c1 |  |  | 13.7 µM | 12.7 µM
 |  | 12.9 µM |  | O=C(Nc1ccc2c(c1)OCO2)c1cccc(Nc2ncc(F)c(Nc3ccc(F)cc3)n2)c1 |  |  | 11.6 µM | 12 µM
 |  | 11 µM |  | COc1ccc(NC(=O)c2cccc(Nc3ncc(F)c(Nc4ccc(F)cc4)n3)c2)cc1 |  |  | > 10 µM | 15.7 µM
 |  | 13.2 µM |  | O=C(c1cccc(Nc2ncc(F)c(Nc3ccc(F)cc3)n2)c1)N1CCCCC1 |  |  | 13 µM | 13.8 µM
 |  | 11.2 µM |  | O=C(c1cccc(Nc2ncc(F)c(Nc3ccc(F)cc3)n2)c1)N1CCOCC1 |  |  | 11.9 µM | 13.1 µM
 |  | > 10 µM |  | O=C(Nc1ccc(C(F)(F)F)cc1)c1cccc(Nc2ncc(F)c(Nc3ccc(F)cc3)n2)c1 |  |  | > 10 µM | > 10 µM
 |  | > 10 µM |  | CN(C)c1ccc(C(=O)Nc2cccc(Nc3ncc(F)c(Nc4ccc(F)cc4)n3)c2)cc1 |  |  | > 10 µM | > 10 µM
2.02 µM |  | 2.05 µM | 3.27 µM | COCC(=O)Nc1cccc(Nc2ncc(F)c(Nc3ccc(F)cc3)n2)c1 |  |  | 4.46 µM | 3.94 µM
 | 0.015 µM | 0.14 µM |  | CN1CC[C@H](c2c(O)cc(O)c3c(=O)cc(-c4ccccc4Cl)oc23)[C@H](O)C1 [ALVOCIDIB] | 0.067 µM |  | 0.15 µM | 0.18 µM
1.72 µM |  | 1.45 µM | 4.65 µM | CN(C)CCNC(=O)c1cccc(Nc2ncc(F)c(Nc3ccc(F)cc3)n2)c1 |  |  | 4.34 µM | 7.26 µM
 |  | 37.8 µM |  | O=C(Nc1cccc(Nc2ncc(F)c(Nc3ccc(F)cc3)n2)c1)c1ccccc1 |  |  | > 10 µM | > 10 µM
> 10 µM |  | 1.13 µM | > 10 µM | COc1ccc(N2CCN(C)CC2)cc1Nc1ncc(F)c(Nc2ccc(F)cc2)n1 |  |  | 0.91 µM | 0.91 µM
 |  | > 10 µM |  | O=C(Nc1ccc(N2CCOCC2)cc1)c1cccc(Nc2ncc(F)c(Nc3ccc(F)cc3)n2)c1 |  |  | > 10 µM | > 10 µM
 |  | > 10 µM |  | O=C(Nc1nccs1)c1cccc(Nc2ncc(F)c(Nc3ccc(F)cc3)n2)c1 |  |  | > 10 µM | > 10 µM
 |  | 11.8 µM |  | O=C(NCCO)c1cccc(Nc2ncc(F)c(Nc3ccc(F)cc3)n2)c1 |  |  | 13.4 µM | 21.4 µM
 |  | 7.25 µM |  | O=C(Nc1cccc(Nc2ncc(F)c(Nc3ccc(F)cc3)n2)c1)c1cccc([N+](=O)[O-])c1 |  |  | 12.6 µM | 11.3 µM
2.57 µM |  | 1.65 µM | 15.3 µM | O=C(Nc1cccc(Nc2ncc(F)c(Nc3ccc(F)cc3)n2)c1)c1ccncc1 |  |  | 4.33 µM | 4.57 µM
 |  | 18.3 µM |  | COc1ccc(N2CCOCC2)cc1Nc1ncc(F)c(Nc2ccc(F)cc2)n1 |  |  | > 10 µM | > 10 µM
11.3 µM |  | 9.07 µM | 22.1 µM | CN1CCN(C(=O)c2cccc(Nc3ncc(F)c(Nc4ccc(F)cc4)n3)c2)CC1 |  |  | 10.9 µM | 12.3 µM
 |  | 12 µM |  | Fc1cnc(Nc2cccc(N3CCOCC3)c2)nc1Nc1ccc(Cl)c(Cl)c1 |  |  | > 10 µM | > 10 µM
2.45 µM |  | 1.33 µM | 1.24 µM | CN1CCC(C(=O)Nc2cccc(Nc3ncc(F)c(Nc4ccc(F)cc4)n3)c2)CC1 |  |  | 1.15 µM | 11.9 µM
